Laboratory results reported in ChEMBL document CHEMBL1123853, “A novel class of cardiotonics. Synthesis and pharmacological properties of [4-(substituted-amino)phenyl]pyridazinones and related derivatives” (1987).

Legend:
[1] = organism: Canis familiaris; test: Positive inotropic in the isolated papillary muscle of the dog.; format: functional, Canis lupus familiaris
In short: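 Right ventricular anterior papillary muscle with septum, from mongrel dogs (7–12 kg, pentobarbital 30 mg/kg iv). It was perfused at about 100 mmHg via the septal artery with blood from a heparinized donor dog and paced at 120/min (1 ms pulses, about 1.5× threshold). Isometric tension was recorded. Saline solutions were injected intra-arterially, with amrinone as reference. ED15 (15% rise in developed tension) was taken from log dose-response curves. Results are mean ± SEM (n = 7) or mean ± range (n = 2).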

[2] = tested on: Canis familiaris; test: Inotropic activity determined by evaluating the maximum rate of rise in left ventricular pressure at a dose of 1 ug/kg administered intravenously […]; format: functional, Canis lupus familiaris, Muscle tissue
In short: (§1)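 Mongrel dogs of either sex, 7–15 kg, anesthetized with sodium pentobarbital (30 mg/kg iv), open-chest, intubated and ventilated on room air. Compounds given intravenously. A femoral artery catheter with pressure transducer recorded SBP and DBP. dP/dtmax, right ventricular contractile force, cardiac output and heart rate were also recorded, as % change at each iv dose.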

[3] = tested on: Canis familiaris; test: Inotropic activity determined by evaluating the % change in Systolic Blood Pressure (SBP) at a dose of 10 ug/kg administered intravenously […]; format: functional, Canis lupus familiaris; in short: as §1
[4] = tested on: Canis familiaris; test: Inotropic activity determined by evaluating the % change in Cardiac out put (CO)at a dose of 10 ug/kg administered intravenously […]; format: functional, Canis lupus familiaris; in short: as §1
[5] = tested on: Canis familiaris; test: Inotropic activity determined by evaluating the % change in Heart Rate (HR) at a dose of 1 ug/kg administered intravenously […]; format: functional, Canis lupus familiaris; in short: as §1
[6] = tested on: Canis familiaris; test: Inotropic activity determined by evaluating the % change in Heart Rate (HR) at a dose of 3 ug/kg administered intravenously […]; format: functional, Canis lupus familiaris; in short: as §1
[7] = tested on: Canis familiaris; test: Inotropic activity determined by evaluating the % change in Diastolic Blood Pressure (DBP) at a dose of 10 ug/kg administered intravenously […]; format: functional, Canis lupus familiaris; in short: as §1
[8] = tested on: Canis familiaris; test: Inotropic activity determined by evaluating the % change in Diastolic Blood Pressure (DBP) at a dose of 1 ug/kg administered intravenously […]; format: functional, Canis lupus familiaris; in short: as §1
[9] = tested on: Canis familiaris; test: Inotropic activity determined by evaluating the % change in Heart Rate (HR) at a dose of 10 ug/kg administered intravenously […]; format: functional, Canis lupus familiaris; in short: as §1
[10] = organism: Canis familiaris; test: Positive inotropic activity determined in the […](that produced 30% increase in dose- response curves [dP/dt(max)]); format: functional; settings: Canis lupus familiaris
In short: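 In the anesthetized open-chest dog (mongrel, 7–15 kg, pentobarbital 30 mg/kg iv, ventilated on room air), compounds were given intravenously and LV dP/dtmax was recorded. The dose giving a 30% rise in dP/dtmax was read from the dose-response curves. Results are mean ± SEM (n = 3) or mean ± range (n = 2).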

[11] = tested on: Canis familiaris; test: Inotropic activity determined by evaluating the maximum rate of rise in left ventricular pressure at a dose of 10 ug/kg administered intravenously […]; format: functional, Canis lupus familiaris, Muscle tissue; in short: as §1
[12] = tested on: Canis familiaris; test: Inotropic activity determined by evaluating the % change in Systolic Blood Pressure (SBP) at a dose of 3 ug/kg administered intravenously […]; format: functional, Canis lupus familiaris, Muscle tissue; in short: as §1
[13] = tested on: Canis familiaris; test: Inotropic activity determined by evaluating the % change in contractile force (CF) of right ventricle at a dose of 1 ug/kg administered intravenously […]; format: functional, Canis lupus familiaris, Heart right ventricle; in short: as §1
[14] = tested on: Canis familiaris; test: Inotropic activity determined by evaluating the % change in Cardiac out put (CO)at a dose of 1 ug/kg administered intravenously […]; format: functional, Canis lupus familiaris; in short: as §1
[15] = tested on: Canis familiaris; test: Inotropic activity determined by evaluating the % change in Systolic Blood Pressure (SBP) at a dose of 1 ug/kg administered intravenously […]; format: functional, Canis lupus familiaris, Muscle tissue; in short: as §1
[16] = tested on: Canis familiaris; test: Inotropic activity determined by evaluating the % change in contractile force (CF) of right ventricle at a dose of 10 ug/kg administered intravenously […]; format: functional, Canis lupus familiaris, Heart right ventricle; in short: as §1
[17] = tested on: Canis familiaris; test: Inotropic activity determined by evaluating the % change in contractile force (CF) of right ventricle at a dose of 3 ug/kg administered intravenously […]; format: functional, Canis lupus familiaris, Heart right ventricle; in short: as §1
[18] = tested on: Canis familiaris; test: Inotropic activity determined by evaluating the % change in Diastolic Blood Pressure (DBP) at a dose of 3 ug/kg administered intravenously […]; format: functional, Canis lupus familiaris; in short: as §1
[19] = tested on: Canis familiaris; test: Inotropic activity determined by evaluating the maximum rate of rise in left ventricular pressure at a dose of 3 ug/kg administered intravenously […]; format: functional, Canis lupus familiaris, Muscle tissue; in short: as §1
[20] = tested on: Canis familiaris; test: Inotropic activity determined by evaluating the % change in Cardiac out put (CO)at a dose of 3 ug/kg administered intravenously […]; format: functional, Canis lupus familiaris; in short: as §1
[21] = tested on: Canis familiaris; test: Inotropic activity determined by evaluating the % change in Diastolic Blood Pressure (DBP) at a dose of 30 ug/kg administered intravenously […]; format: functional, Canis lupus familiaris; in short: as §1
[22] = tested on: Canis familiaris; test: Inotropic activity determined by evaluating the % change in Cardiac out put (CO)at a dose of 30 ug/kg administered intravenously […]; format: functional, Canis lupus familiaris; in short: as §1
[23] = tested on: Canis familiaris; test: Inotropic activity determined by evaluating the % change in Heart Rate (HR) at a dose of 30 ug/kg administered intravenously […]; format: functional, Canis lupus familiaris; in short: as §1
[24] = tested on: Canis familiaris; test: Inotropic activity determined by evaluating the % change in Systolic Blood Pressure (SBP) at a dose of 30 ug/kg administered intravenously […]; format: functional, Canis lupus familiaris, Muscle tissue; in short: as §1
[25] = tested on: Canis familiaris; test: Inotropic activity determined by evaluating the maximum rate of rise in left ventricular pressure at a dose of 30 ug/kg administered intravenously […]; format: functional, Canis lupus familiaris, Muscle tissue; in short: as §1
[26] = tested on: Canis familiaris; test: Inotropic activity determined by evaluating the % change in contractile force (CF) of right ventricle at a dose of 30 ug/kg administered intravenously […]; format: functional, Canis lupus familiaris, Heart right ventricle; in short: as §1

## CC1CC(=O)NN=C1c1ccc(Nc2ccncc2)cc1.Cl (stereo not given)
[1]
  ED15: 1.5 µg
[2]
  dP/dt: 8.1%
[3]
  Change of SBP: -23.6%
[4]
  Change of CO: 24.5%
[5]
  Change of HR: 3.4%
[6]
  Change of HR: 15.8%
[7]
  Change of DBP: -31.4%
[8]
  Change of DBP: -7.3%
[9]
  Change of HR: 25.1%
[10]
  ED30: 4.4 µg/kg
[11]
  dP/dt: 58.4%
[12]
  Change of SBP: -14.1%
[13]
  Change of CF: 7.9%
[14]
  Change of CO: 5.1%
[15]
  Change of SBP: -4.7%
[16]
  Change of CF: 61.5%
[17]
  Change of CF: 22.7%
[18]
  Change of DBP: -21.2%
[19]
  dP/dt: 19.5%
[20]
  Change of CO: 11.7%

## Cl.O=C1CCC(c2ccc(Nc3ccncc3)cc2)=NN1
[21]
  Change of DBP: -32.9%
[1]
  ED15: 4.1 µg
[3]
  Change of SBP: -16.1%
[22]
  Change of CO: 27.7%
[4]
  Change of CO: 17.2%
[23]
  Change of HR: 17.4%
[6]
  Change of HR: 5.8%
[7]
  Change of DBP: -22%
[9]
  Change of HR: 9.9%
[10]
  ED30: 8.5 µg/kg
[11]
  dP/dt: 37.3%
[12]
  Change of SBP: -7.9%
[24]
  Change of SBP: -24.9%
[25]
  dP/dt: 69.1%
[26]
  Change of CF: 78.9%
[16]
  Change of CF: 56.4%
[17]
  Change of CF: 34.4%
[18]
  Change of DBP: -10.9%
[19]
  dP/dt: 20.9%
[20]
  Change of CO: 12.6%
